# Results: article PMC8853157 (Medicinal Chemistry Research, 2022)
# Entries after “also recorded” stand apart in the source; their conditions may differ.
# Assays:
# LFA-1/ICAM-1 [1] = target: LFA-1/ICAM-1 (Homo sapiens, UniProt P20701); experiment: Jurkat T-cell adhesion assay; type: cell-based; conditions: for IC50 level in words / LFA-1/ICAM-1 antagonist activity in words: Jurkat T-cell adhesion assay; for LFA-1/ICAM-1 antagonist activity in words: compared with Lifitegrast
# Outline: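 Jurkat E6-1 cells (RPMI 1640, 5% FBS, 37 °C, 5% CO2) labeled with 8 μM BCECF for 15 min at room temperature. Cells (5 × 10^5/well) preincubated with compound for 30 min at 37 °C, then settled 1 h at 37 °C on recombinant human ICAM-1–Fc-coated wells. Titration 10−10–10−4 M in triplicate lanes. Non-adherent cells washed off; adherent-cell fluorescence read; IC50 by four-parameter logistic regression.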
# LFA-1/ICAM-1 [2] = conditions: read-out: previously reported IC50; HUT 78T cells; cited from earlier work
# dry eye mice model [3] = experiment: Dry eye mice model, overall effect; type: in vivo, C57/BL6 mice; conditions: 5% vs 7% (W/V) compound 1b, topical
# Outline: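 Female C57/BL6 mice (6–8 weeks, n = 5/group) were kept at RH 15, airflow 2 m/s and 21–23 °C for 14 days, with s.c. scopolamine hydrobromide (0.5 mg/0.2 ml) three times daily. Test compound (5% or 7% W/V) was given as 5 µL drops to both eyes twice daily. Read-outs were fluorescein score summed over five corneal regions, PAS goblet density and TUNEL; 10 eyes/group.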
# dry eye mice model [4] = experiment: TUNEL staining of corneal epithelium in dry eye mice model; type: in vivo, C57/BL6 mice; conditions: for TUNEL positive (Cy3 labeled) cells in cornea, apoptosis: 14 days, vs dry eye model group
# Outline: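 Female C57/BL6 mice, 6–8 weeks, n=5/group. Dry eye induced over 14 days. Both eyes received 5 µL drops twice daily: test compound 5% or 7% W/V, vehicle, or 5% reference antagonist. Eyes then excised, OCT-embedded and cut into 6 µm frozen central sagittal sections. Sections TUNEL/DAPI-stained. TUNEL-positive cells counted in the central 200 µm corneal epithelial field at ×400. n=10 eyes/group; mean ± SEM.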
# dry eye mice model [5] = experiment: Goblet cell density; type: in vivo, C57/BL6 mice; conditions: 14 days, vs dry eye model group
# Outline: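 Dry eye was induced in female C57/BL6 mice (6–8 weeks, n = 5/group) by RH 15, 2 m/s airflow, 21–23 °C and s.c. scopolamine hydrobromide (0.5 mg/0.2 ml) three times daily for 14 days. Eye drops (5 µL) went to both eyes twice daily. Central frozen sections (6 µm) were PAS-stained, and goblet cells per mm were counted by image analysis. Mean ± SEM, 10 eyes/group.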
# Sequence of LFA-1/ICAM-1 (Homo sapiens, UniProt P20701) (P20701 26-1170): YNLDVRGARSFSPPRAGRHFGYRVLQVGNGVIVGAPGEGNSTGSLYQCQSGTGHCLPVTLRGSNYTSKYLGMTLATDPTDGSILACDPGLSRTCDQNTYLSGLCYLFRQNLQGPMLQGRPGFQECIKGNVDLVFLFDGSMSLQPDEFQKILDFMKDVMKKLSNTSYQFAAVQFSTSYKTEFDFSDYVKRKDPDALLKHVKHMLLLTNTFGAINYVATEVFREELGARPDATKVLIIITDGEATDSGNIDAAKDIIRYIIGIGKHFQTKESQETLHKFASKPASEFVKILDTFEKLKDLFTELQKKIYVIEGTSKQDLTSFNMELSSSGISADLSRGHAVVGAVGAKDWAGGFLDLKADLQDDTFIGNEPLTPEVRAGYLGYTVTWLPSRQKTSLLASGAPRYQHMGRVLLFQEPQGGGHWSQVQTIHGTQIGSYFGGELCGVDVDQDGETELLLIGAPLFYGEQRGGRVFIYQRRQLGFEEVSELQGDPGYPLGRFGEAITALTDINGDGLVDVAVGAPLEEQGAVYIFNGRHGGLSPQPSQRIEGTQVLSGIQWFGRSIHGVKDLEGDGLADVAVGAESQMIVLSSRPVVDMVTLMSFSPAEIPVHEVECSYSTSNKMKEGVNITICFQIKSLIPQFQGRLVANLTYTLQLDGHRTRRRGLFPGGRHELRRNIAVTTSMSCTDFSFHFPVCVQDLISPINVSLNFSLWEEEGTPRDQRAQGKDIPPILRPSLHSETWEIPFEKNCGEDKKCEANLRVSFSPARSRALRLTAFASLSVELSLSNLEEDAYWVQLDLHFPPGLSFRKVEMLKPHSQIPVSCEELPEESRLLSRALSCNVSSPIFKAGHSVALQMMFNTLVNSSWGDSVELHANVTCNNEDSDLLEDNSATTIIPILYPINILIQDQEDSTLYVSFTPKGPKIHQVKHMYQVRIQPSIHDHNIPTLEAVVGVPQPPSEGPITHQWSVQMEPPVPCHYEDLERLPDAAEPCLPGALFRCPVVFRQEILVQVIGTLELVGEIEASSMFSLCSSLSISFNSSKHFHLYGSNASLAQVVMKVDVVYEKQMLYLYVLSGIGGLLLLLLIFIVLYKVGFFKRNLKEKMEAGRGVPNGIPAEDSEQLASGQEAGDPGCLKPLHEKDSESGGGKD
# Sequence of LFA-1/ICAM-1 (Homo sapiens, UniProt P20701) (P05107 23-769 partner): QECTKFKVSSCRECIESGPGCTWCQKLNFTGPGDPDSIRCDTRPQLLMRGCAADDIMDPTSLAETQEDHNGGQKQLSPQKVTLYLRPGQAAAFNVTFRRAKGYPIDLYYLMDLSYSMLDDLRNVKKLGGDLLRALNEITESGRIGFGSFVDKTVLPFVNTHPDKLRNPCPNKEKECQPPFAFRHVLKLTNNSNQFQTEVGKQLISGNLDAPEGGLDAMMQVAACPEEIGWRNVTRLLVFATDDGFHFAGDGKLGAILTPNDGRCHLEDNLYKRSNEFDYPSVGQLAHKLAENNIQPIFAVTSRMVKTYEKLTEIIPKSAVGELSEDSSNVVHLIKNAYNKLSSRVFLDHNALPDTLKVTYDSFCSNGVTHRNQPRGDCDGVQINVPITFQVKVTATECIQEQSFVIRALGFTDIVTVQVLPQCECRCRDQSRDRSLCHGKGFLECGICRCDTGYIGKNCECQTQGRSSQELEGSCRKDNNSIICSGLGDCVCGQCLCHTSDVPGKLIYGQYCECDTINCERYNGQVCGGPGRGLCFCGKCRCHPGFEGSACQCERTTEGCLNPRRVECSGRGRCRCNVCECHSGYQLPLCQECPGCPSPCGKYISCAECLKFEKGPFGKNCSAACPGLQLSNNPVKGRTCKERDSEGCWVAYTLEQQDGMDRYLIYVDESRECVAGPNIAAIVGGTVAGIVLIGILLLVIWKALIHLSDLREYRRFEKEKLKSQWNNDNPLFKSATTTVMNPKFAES
Structure (SMILES),IC50 level in words (LFA-1/ICAM-1 [1]),LFA-1/ICAM-1 antagonist activity in words (LFA-1/ICAM-1 [1]),further results
"CS(=O)(=O)c1cccc(C[C@H](NC(=O)c2c(Cl)cc3c(c2Cl)CCN(C(=O)c2ccc4ccoc4c2)C3)C(=O)O)c1 [Lifitegrast, reference compound]",–,–,"IC50 (LFA-1/ICAM-1 [1]; IC50, Jurkat T-cell adhesion assay, text and Fig. 3): ~10.5 nM; IC50 (LFA-1/ICAM-1 [2]): 9 nM"
"O=C(NC(Cc1ccc2ncccc2c1)C(=O)O)c1c(Cl)cc2c(c1Cl)CCN(C(=O)c1ccc3ccoc3c1)C2 (centres unmarked) [Compound 1f, 2-(2-(Benzofuran-6-carbonyl)-5,7-dichloro-1,2,3,4-tetrahydroisoquinoline-6-carboxamido)-3-(quinolin-6-yl)propanoic acid]",several micromol levels,–,–
"CS(=O)(=O)c1cccc(C[C@H](NC(=O)c2c(Cl)cc3c(c2Cl)CCN(C(=O)NCc2ccc4ccoc4c2)C3)C(=O)O)c1 [Compound 1b, (S)-2-(2-((Benzofuran-6-ylmethyl)carbamoyl)-5,7-dichloro-1,2,3,4-tetrahydroisoquinoline-6-carboxamido)-3-(3-(methylsulfonyl)phenyl)propanoic acid]",–,certain LFA-1/ICAM-1 antagonist activity,"difference in effect between the two concentrations (dry eye mice model [3]): no statistical difference in the effect between 5% and 7%; TUNEL positive (Cy3 labeled) cells in cornea, apoptosis (dry eye mice model [4]; 5% (W/V) compound 1b): markedly decreased; also recorded: protective effect on apoptosis of ocular surface cells; anti-apoptotic effect compared with Lifitegrast treatment group (dry eye mice model [4]; 5% or 7% compound 1b vs 5% Lifitegrast): weaker than that of Lifitegrast; TUNEL positive (Cy3 labeled) cells in cornea, apoptosis (dry eye mice model [4]; 7% (W/V) compound 1b): markedly decreased; also recorded: protective effect on apoptosis of ocular surface cells; density of goblet cells on conjunctival epithelium (dry eye mice model [5]; 5% (W/V) compound 1b): significantly increased the density of goblet cells; also recorded: significantly increased goblet cell density; density of goblet cells on conjunctival epithelium (dry eye mice model [5]; 7% (W/V) compound 1b): significantly increased the density of goblet cells; also recorded: significantly increased goblet cell density"
"C#Cc1cccc(C(=O)N2CCc3c(cc(Cl)c(C(=O)N[C@@H](Cc4cccc(S(C)(=O)=O)c4)C(=O)O)c3Cl)C2)c1 [Compound 1e, (S)-2-(2-(3-Ethynylbenzoyl)-5,7-dichloro-1,2,3,4-tetrahydroisoquinoline-6-carboxamido)-3-(3-(methylsulfonyl)phenyl)propanoic acid]",–,decreased LFA-1/ICAM-1 antagonist activity obviously,–
"CS(=O)(=O)c1cccc(C[C@H](NC(=O)c2c(Cl)cc3c(c2Cl)CCN(C(=O)Cc2ccc4occc4c2)C3)C(=O)O)c1 [Compound 1c, (S)-2-(2-(2-(Benzofuran-5-yl)acetyl)-5,7-dichloro-1,2,3,4-tetrahydroisoquinoline-6-carboxamido)-3-(3-(methylsulfonyl)phenyl)propanoic acid]",several micromol levels,certain LFA-1/ICAM-1 antagonist activity,–
"O=C(NC(Cc1ccc2c(c1)S(=O)(=O)CC2)C(=O)O)c1c(Cl)cc2c(c1Cl)CCN(C(=O)c1ccc3ccoc3c1)C2 (centres unmarked) [Compound 1g, 2-(2-(Benzofuran-6-carbonyl)-5,7-dichloro-1,2,3,4-tetrahydroisoquinoline-6-carboxamido)-3-(1,1-dioxido-2,3-dihydrobenzo[b]thiophen-6-yl)propanoic acid]",–,loss of activity,–
"CS(=O)(=O)c1cccc(C[C@H](NC(=O)c2c(Cl)cc3c(c2Cl)CCN(S(=O)(=O)c2ccc4ccoc4c2)C3)C(=O)O)c1 [Compound 1a, (S)-2-(2-(Benzofuran-6-ylsulfonyl)-5,7-dichloro-1,2,3,4-tetrahydroisoquinoline-6-carboxamido)-3-(3-(methylsulfonyl)phenyl)propanoic acid]",–,decreased LFA-1/ICAM-1 antagonist activity obviously,–
"O=C1CCc2ccc(CC(NC(=O)c3c(Cl)cc4c(c3Cl)CCN(C(=O)c3ccc5ccoc5c3)C4)C(=O)O)cc2N1 (centres unmarked) [Compound 1h, 2-(2-(Benzofuran-6-carbonyl)-5,7-dichloro-1,2,3,4-tetrahydroisoquinoline-6-carboxamido)-3-(2-oxo-1,2,3,4-tetrahydroquinolin-7-yl)propanoic acid]",several micromol levels,–,–
"CS(=O)(=O)c1cccc(C[C@H](NC(=O)c2c(Cl)cc3c(c2Cl)CCN(C(=O)c2ccc4ncnn4c2)C3)C(=O)O)c1 [Compound 1d, (S)-2-(2-([1,2,4]Triazolo[1,5-a]pyridine-6-carbonyl)-5,7-dichloro-1,2,3,4-tetrahydroisoquinoline-6-carboxamido)-3-(3-(methylsulfonyl)phenyl)propanoic acid]",–,decreased LFA-1/ICAM-1 antagonist activity obviously,–
